Compound activity as filed in PubChem.
T cruzi inh: T. cruzi replication inhibition. T. cruzi beta-gal in NIH3T3, luminescence, 90 h. inhibition, % (test concentration not listed). 300,000 compounds, 1.4% hits;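 active = mean inhibition across valid replicates above about 55%, limit read from the data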;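 also: signal also drops with host cell toxicity which is not excluded here; 0% = plate median of DMSO wells and 100% = zero luminescence signal; higher percent means less beta-gal luminescence so fewer parasites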
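Read-out: Parasite load inhibition, % | Test system: Mouse NIH/3T3 fibroblasts infected with β-gal-expressing T. cruzi Tulahuen C4 | Amount: 5,000 cells/well | Medium: DMEM, 2% fetal bovine serum | Signal: GalScreen β-gal luminescence, detergent lysis, 60 min | Timing: 3 h attach, ≥90 h co-culture | Also added: Tulahuen C4 trypomastigotes, 5000/well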
HIF activator: HIF pathway transcriptional activation; U2OS HRE-luciferase reporter, luminescence; normalized: DMSO 0%, desferrioxamine 100%; activation, % at 7.5 µM (by protocol); 300,000 compounds, 0.32% hits;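 active = mean activation of at least 10% of the iron chelator positive control signal, with at least half of replicates also reaching 10%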
Beta cell apopt: blocks beta cell apoptosis; INS-1E cytokine-induced death, ATP luminescence, 48 h; percent of positive-control rescue, neutral wells zero; protection from apoptosis, % (test concentration not listed); 300,000 compounds, 0.8% hits; AID 435005;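 active = Every replicate reaches about 75%, or at least half do and their mean reaches it too, limit read from the data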;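 also: 0% = cytokine-treated negative control wells and 100% = positive control rescue; higher means more ATP so stronger rescue from cytokine killing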
Calb FLC: C. albicans growth modulation with fluconazole; C. albicans CaCi-2 + fluconazole, Alamar Blue growth, 48 h; growth inhibition, % (test concentration not listed); 300,000 compounds, 0.57% hits; AID 1979;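 active = growth inhibition above about 58% in most replicates, limit read from the data, passing the limit was not always enough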;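 also: all wells also contain fluconazole at 8 µg/ml as a sub-toxic cotreatment; 0% = median of DMSO wells and 100% = median of geldanamycin control wells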
CSC inhib: blocks cancer stem cells. cancer stem cell-like cells viability, luminescence. inhibition, % at 7.5 µM. 300,000 compounds, 1.1% hits. AID 2717; in the data active = inhibition above about 75%; tested in HMLE shEcad cells
PolyA inh: yeast polyadenylation inhibition; S. cerevisiae SKY197-pL101 polyadenylation reporter, beta-gal luminescence; efflux-impaired pdr1/pdr3 knockout yeast; score 100 = 6 SD above DMSO; activity score, % at 12 µM; 300,000 compounds, 0.02% hits;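 active = lowest replicate activity score at least 50, where 100 means six control SD above control mean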;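 also: yeast exposed to compound for 9 h at 30 °C; higher score means more reporter readthrough which indicates perturbed polyadenylation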
Active calls of the source: *; · = no result shown. Rows were chosen to be rich in hits. Some 3.1% of all compounds tested hit in one or more screens of this group.

SMILES	T cruzi inh	HIF activator	Beta cell apopt	Calb FLC	CSC inhib	PolyA inh
CCN(CC)S(=O)(=O)c1ccc(C(=O)Nc2nnc(-c3ccco3)o2)cc1	-17	0	6	30	2	6
O=C1c2ccccc2C(=O)N1OS(=O)(=O)c1ccccc1	9	·	-1	3	42	8
N=c1c(S(=O)(=O)c2ccc(Cl)cc2)cc2c(=O)n3ccccc3nc2n1C1CCCC1	55*	0	-10	-4	-5	1
C=C(C)COc1ccc(-c2[nH]ncc2-c2ccc(OC)c(OC)c2)c(O)c1	-1	1	24	-7	92*	25
CCc1sc(C(=O)Nc2nc(-c3ccccn3)cs2)cc1C	·	·	37	·	49	·
Cc1[nH]n2c(=O)c3c(nc2c1-c1ccc(F)cc1)CCCC3	74*	0	·	-13	6	7
O=C1N(Cc2cccnc2)C[C@@H]2C[C@@H](c3cccc(Oc4ccccc4)c3)N3CCC[C@@]123	36	-1	-4	-8	-6	-1
COc1ccc(C(=O)N/N=C(\C)c2ccccn2)cc1OC	18	3	98*	0	91*	-8
Cc1oc(-c2cccs2)nc1CN1CCN(CCC(C)C)C(CCO)C1 (stereo not drawn)	12	0	0	0	2	8
COc1ccc2c(c1)[nH]c1c(N3CCN(Cc4ccc5c(c4)OCO5)CC3)ncnc12	34	0	105*	-19	9	-10
Cc1ccc(C(=O)NCC(=O)OCCCOC(=O)CNC(=O)c2ccc(C)c(C)c2)cc1C	·	·	3	·	·	·
COc1cccc(-c2ncc3ccccc3c2COC(=O)c2ccc(F)cc2)c1	·	·	2	·	-1	·
Cc1ccc(C(=O)Nc2nc(-c3ccccn3)cs2)s1	·	·	95*	·	43	·
COC(=O)[C@H](CC(C)C)NS(=O)(=O)N(Cc1ccccc1)[C@@H](CC(C)C)C(=O)OC	·	·	-16	·	4	·
COc1cc(/C=C(/C(=O)c2cccs2)c2nc3ccccc3[nH]2)cc(OC)c1O	52	7	23	49	77*	-8
c1cc2c3c(cccc3c1)NC1(CCC3(CC1)Nc1cccc4cccc(c14)N3)N2	59*	-11	27	-2	11	6
C/C(=N\Nc1cc(-c2ccccc2)nc(-c2ccc(Br)cc2)n1)c1cccc(N)c1	-8	0	6	5	46	·
CCC(C)(C)C1CCc2[nH]nc(C(=O)NCc3ccccn3)c2C1 (stereo not drawn)	·	·	-5	·	10	·
CCOC(=O)[C@@H](C)N(Cc1ccc(OC)cc1)S(=O)(=O)N(Cc1ccccc1)[C@H](C(=O)OC)C(C)C	·	·	17	·	-1	·
COc1ccc(CCNc2c3ccccc3nc3ccccc23)cc1OC	27	1	77*	-14	13	3
CCOC(=O)Cn1cc(/C=C/[N+](=O)[O-])c2ccccc21	-7	1	-4	-7	-8	-37
COc1ccccc1NC(=O)C(C)OC(=O)CCCOc1ccccc1 (stereo not drawn)	-16	0	-2	-2	0	24
COc1ccc(C(CNC(=O)COc2cccc(C(F)(F)F)c2)N2CCCC2)cc1 (stereo not drawn)	·	·	0	·	·	·
CCN(c1ccccc1)S(=O)(=O)c1ccc(NC(=O)c2nc(S(C)(=O)=O)ncc2Cl)cc1	0	1	98*	0	99*	-4
C=CCOc1c(Br)cc(CNCCCN2CCOCC2)cc1OC	58*	-5	-6	4	-11	18
SMILES	T cruzi inh	HIF activator	Beta cell apopt	Calb FLC	CSC inhib	PolyA inh
N#CC1=C(N)Oc2c(ccc3ccccc23)C1c1ccsc1 (stereo not drawn)	75*	3	4	48	·	1
CC(=O)N(c1cccc(Cl)c1)c1nc(C)cc(C)c1C#N	-6	0	-11	-1	-4	-6
C=C(C)COc1ccc(-c2nc(N)ncc2-c2ccc(Cl)cc2)c(O)c1	47	0	2	-5	104*	0
COC(=O)C1=C(C)N(Cc2ccc(OC)cc2)C(=O)C1	-4	223*	-3	-2	-16	-7
C/C(Cc1ccccc1)=N\NC(=O)c1ccccn1	-8	3	-4	31	-2	20
COC(=O)c1ccc(COc2ccccc2/C=C(\C#N)C(=O)Nc2c(C)cccc2C)cc1	43	2	107*	-1	102*	-18
CCn1c(NCc2ccccc2NS(=O)(=O)c2ccc(C)cc2)nc2ccccc21	17	0	0	-2	68	19
Clc1ccc(SCCN2CCNCC2)cc1	63*	0	-7	-34	10	-10
Cc1cccc(C(=O)NNC2=C(C(=O)C(F)(F)F)CCC2)c1O	1	0	49	105*	110*	7
O=C(O)c1ccc(Cl)c(S(=O)(=O)N(Cc2ccccc2)c2ccccc2)c1	-3	2	-5	12	34	0
CCCCn1c(=O)c(CCC(=O)OCC(=O)NC(C)c2ccccc2)nc2ccccc21 (stereo not drawn)	-2	0	5	-32	-22	4
C=CCn1nc2ccccc2c1OC	-30	1	-9	-2	-4	1
COc1c(CC=C(C)C)cc(C2CC(=O)c3c(O)cc(O)cc3O2)cc1CC=C(C)C (stereo not drawn)	32	0	108*	-7	100*	-18
O=C(/C=C/c1cccc(Br)c1)c1ccc2c(c1)OCO2	12	1	-3	-24	78*	-10
CCOc1ccccc1/C=N/NC(=O)C[n+]1ccccc1	·	·	-7	·	·	·
Cc1ccc(C)c(OCCCCn2ccnc2)c1	71*	0	4	-2	33	-1
CC(C)CCSc1nc(N2CCOCC2)c2c(c1C#N)CC(C)(C)OC2	67*	-1	15	6	·	0
O=C(NCCOc1ccccc1)c1cc(C(=O)NCCOc2ccccc2)cc([N+](=O)[O-])c1	68*	-1	3	-7	13	5
O=C(N/N=C/c1sc(N2CCOCC2)nc1-c1ccccc1)c1cccc(S(=O)(=O)N2CCOCC2)c1	37	5	113*	98*	24	4
CCCN(CCC)c1nc(-c2ccccn2)nc2ccccc12	58*	5	135*	-4	34	-24
Cc1cc(N)c2cc(NC(=O)/C=C/c3ccccc3Cl)ccc2n1	51	-5	109*	26	141*	15
C/C(=N\NC(=O)c1ccccc1Cl)c1ccccn1	55*	0	93*	7	33	16
CCOc1cc(CNCCN2CCOCC2)ccc1OCc1ccccc1Cl	56*	0	8	4	61	-3
O=C1CCCN1CCCN=c1c([N+](=O)[O-])nn(-c2ccc(Cl)cc2)n1O	68*	1	·	85*	·	14
